ChEMBL document CHEMBL2417401, “Evaluation of steroidal amines as lipid raft modulators and potential anti-influenza agents” (Bioorg Med Chem Lett, 2013)
pIC50: −log10 of the molar value.

Experiments:
Influenza A virus [1] = assay: Antiviral activity against Influenza A/PR8/34 (H1N1) virus infected in MDCK2 cells assessed as raft modulation using N-terminally sterol-linked peptide as tracer relative to control; format: functional, A/Puerto Rico/8/1934(H1N1), MDCK-II; parameters: concentration or dose not given beside the values
How it was run: (§1)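 Raft liposomes (mol %: cholesterol 35, sphingomyelin 10.5, ganglioside M1 3.5, phosphatidylcholine 25.5, phosphatidylserine 25.5). Tracer is perylene or an N-terminally sterol-linked peptide inserted in the outer leaflet. Liposome/buffer partitioning is read by fluorescence; P is approximated as the membrane/aqueous tracer ratio. Disrafting % = 100×{1−P_steroid/P_DMSO}; augmentation % = −100×{1−P_DMSO/P_steroid}.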

Influenza A virus [2] = assay: Antiviral activity against Influenza A/PR8/34 (H1N1) virus infected in MDCK2 cells assessed as inhibition of virus budding by ELISA relative to control; format: functional, A/Puerto Rico/8/1934(H1N1), MDCK-II
How it was run: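 Infected MDCKII cells biotinylated 6 h post-infection; excess biotin quenched, and virus budded over the next hour harvested. Biotinylated particles captured on streptavidin-coated plates and detected by ELISA. Result relative to DMSO solvent control (100%).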

Influenza A virus [3] = assay: Antiviral activity against Influenza A/PR8/34 (H1N1) virus infected in MDCK2 cells assessed as inhibition of virus reproduction by ELISA; format: functional, organism-based; settings: A/Puerto Rico/8/1934(H1N1), MDCK-II
Influenza A virus [4] = assay: Antiviral activity against Influenza A/PR8/34 (H1N1) virus infected in MDCK2 cells assessed as inactivation of virus by virucidal assay relative to control; format: functional, A/Puerto Rico/8/1934(H1N1), MDCK-II; parameters: concentration or dose not given beside the values
How it was run: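 Influenza A/PR8/34 (H1N1) incubated with compound for 30 min, then titrated by focus reduction assay (cell ELISA in MDCKII cells with anti-nucleoprotein antibody HB65). Activity expressed relative to DMSO solvent control set at 100%.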

[5] = Cytotoxicity against MDCK2 cells assessed as maximum tolerated concentration by lactate dehydrogenase release assay; format: cell-based, Canis lupus familiaris, MDCK-II; settings: dog, read-out: MTD
How it was run: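 Maximum tolerated concentration in MDCKII cells from LDH release, determined under focus reduction assay conditions.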

[6] = Therapeutic index, ratio of MTD for MDCK2 cells to IC50 for Influenza A/PR8/34 (H1N1) virus; format: cell-based; settings: dog, read-out: TI
How it was run: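 TI = MTC/IC50. IC50 comes from a focus reduction cell ELISA (anti-NP antibody HB65) in MDCKII cells, which were pre-incubated 5 min with serially diluted compound and then infected with serially diluted A/PR8/34. IC50 was obtained by regression where a dose-effect relation was seen; assays were run at least twice.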

Influenza A virus [7] = assay: Antiviral activity against Influenza A/PR8/34 (H1N1) virus infected in MDCK2 cells assessed as raft modulation using perylene as tracer relative to control; format: functional, A/Puerto Rico/8/1934(H1N1), MDCK-II; parameters: concentration or dose not given beside the values; how it was run: as §1

| Compound | Activity (Influenza A virus [1]) | inhibition (INH) (Influenza A virus [2]) | pIC50 (Influenza A virus [3]) | IC90 (Influenza A virus [3]) | Activity (Influenza A virus [4]) | MNTC [5] | selectivity ratio [6] | Activity (Influenza A virus [7]) |
| --- | --- | --- | --- | --- | --- | --- | --- | --- |
| CC(C)CCC[C@@H](C)[C@H]1CC[C@H]2[C@@H]3CC[C@H]4C[C@H](N)CC[C@]4(C)[C@H]3CC[C@]12C | 56.3% | 79.9% | 5.72 | ≥ 15 µM | 28.5% | 15 µM | 7.9 | -72.8% |
| CC(C)CCC[C@@H](C)[C@H]1CC[C@H]2[C@@H]3CC[C@@]4(O)[C@H](O)C(=O)CC[C@]4(C)[C@H]3CC[C@]12C | – | – | 4.80 | – | – | – | – | – |
| CC(C)CCC[C@@H](C)[C@H]1CC[C@H]2[C@@H]3CC[C@H]4C[C@@H](N(C)C)CC[C@]4(C)[C@H]3CC[C@]12C | 15.6% | 42.8% | 5.43 | ≥ 15 µM | 0% | 15 µM | 4.1 | 15.5% |
| CC(C)CCC[C@@H](C)[C@H]1CC[C@H]2[C@@H]3CC[C@H]4C[C@@H]([N+](C)(C)C)CC[C@]4(C)[C@H]3CC[C@]12C.[I-] | 83.5% | 94.4% | 5.46 | ≥ 12.5 µM | 16% | 12.5 µM | 3.6 | 90.3% |
| CC(C)CCC[C@@H](C)[C@H]1CC[C@H]2[C@@H]3CC=C4C[C@@H](N)CC[C@]4(C)[C@H]3CC[C@]12C | 78.8% | 50.9% | 5.07 | 11.4 µM | 63.4% | 25 µM | 2.9 | 83.2% |
| CC(C)CCC[C@@H](C)[C@H]1CC[C@H]2[C@@H]3CC[C@H]4C[C@H](O)[C@@H](N)C[C@]4(C)[C@H]3CC[C@]12C | 32.3% | 53% | 5.33 | 62 µM | 75.5% | 75 µM | 16 | 26.5% |
| CC(C)CCC[C@@H](C)[C@H]1CC[C@H]2[C@@H]3CC[C@H]4C[C@@H](CN)CC[C@]4(C)[C@H]3CC[C@]12C | -39.3% | 30.7% | 5.40 | 11.6 µM | 90.3% | 37.5 µM | 9.4 | -66.6% |
| CC(C)CCC[C@@H](C)[C@H]1CC[C@H]2[C@@H]3CC[C@H]4C[C@H](CN)CC[C@]4(C)[C@H]3CC[C@]12C | -39.6% | 12.7% | 5.43 | 7.7 µM | 50.9% | 37.5 µM | 10.1 | -60.3% |
| CC(C)CCC[C@@H](C)[C@H]1CC[C@H]2[C@@H]3CC[C@H]4C[C@](O)(CN)CC[C@]4(C)[C@H]3CC[C@]12C | 15.6% | 41% | 5.64 | 21.5 µM | 64.2% | 25 µM | 10.9 | -41.5% |
| CC(C)CCC[C@@H](C)[C@H]1CC[C@H]2[C@@H]3CC[C@H]4C[C@@H](CCN)CC[C@]4(C)[C@H]3CC[C@]12C | 31.2% | 65% | 5.68 | 13.4 µM | 132% | 50 µM | 23.8 | -38.2% |
| CC(C)CCC[C@@H](C)[C@H]1CC[C@H]2[C@@H]3CC[C@H]4CCNCC[C@]4(C)[C@H]3CC[C@]12C | – | 61.8% | 5.48 | 9.7 µM | 44.1% | 12.5 µM | 3.8 | – |
| CC(C)CCC[C@@H](C)[C@H]1CC[C@H]2[C@@H]3CC[C@H]4NCCC[C@]4(C)[C@H]3CC[C@]12C | 36.1% | 20.4% | 5.23 | – | 0% | 15 µM | 2.5 | 2.8% |
| CC(C)CCC[C@@H](C)[C@H]1CC[C@H]2[C@@H]3CC[C@@]4(O)[C@H](O)[C@@H](O)CC[C@]4(C)[C@H]3CC[C@]12C | -36.5% | 39.4% | 4.79 | – | 76.7% | 15 µM | 0.9 | -65.2% |
| CN[C@H]1CC[C@@]2(C)[C@@H](CC[C@@H]3[C@@H]2CC[C@]2(C)[C@@H]([C@H](C)CCCC(C)C)CC[C@@H]32)C1 | -7% | 33.8% | 5.48 | 17.5 µM | 0% | 25 µM | 7.6 | -50.5% |
| CC(C)CCCC(C)C1CCC2C3CCC4CC(N)CCC4(C)C3CCC12C (centres undefined) | -7.1% | 51.8% | 5.77 | 9 µM | 47.8% | 15 µM | 8.8 | -42.4% |
